What was measured:
Glucagon receptor = Glucagon receptor (Homo sapiens, UniProt P47871); test: Agonist activity at human glucagon receptor expressed in HEK293 cells assessed as induction of cAMP accumulation incubated for 30 mins by HTRF assay; format: functional, cell-based
[1] = molecular target: Glucagon-like peptide 1 receptor (Homo sapiens, UniProt P43220); test: Agonist activity at human GLP-1 receptor expressed in HEK293 cells assessed as induction of cAMP accumulation incubated for 30 mins by HTRF assay; format: functional, cell-based
How it was run: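 HEK-293 cells stably expressing human receptor, grown in DMEM/10% FBS, frozen, thawed and washed in HBSS/20 mM HEPES/0.1% HSA; resuspended with 2 mM IBMX. 5000 cells/well incubated with peptide 30 min at room temperature; cAMP by HTRF kit, 1 h with reagents in lysis buffer, 665/620 nm fluorescence ratio.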

Carboxypeptidase B2 = molecular target: T1, Carboxypeptidase B2 (Homo sapiens, UniProt Q96IY4); test: Inhibition of TAFIalpha in human plasma incubated for 15 mins by chromogenic assay; format: cell-free
T1 sequence (Q96IY4 whole entry): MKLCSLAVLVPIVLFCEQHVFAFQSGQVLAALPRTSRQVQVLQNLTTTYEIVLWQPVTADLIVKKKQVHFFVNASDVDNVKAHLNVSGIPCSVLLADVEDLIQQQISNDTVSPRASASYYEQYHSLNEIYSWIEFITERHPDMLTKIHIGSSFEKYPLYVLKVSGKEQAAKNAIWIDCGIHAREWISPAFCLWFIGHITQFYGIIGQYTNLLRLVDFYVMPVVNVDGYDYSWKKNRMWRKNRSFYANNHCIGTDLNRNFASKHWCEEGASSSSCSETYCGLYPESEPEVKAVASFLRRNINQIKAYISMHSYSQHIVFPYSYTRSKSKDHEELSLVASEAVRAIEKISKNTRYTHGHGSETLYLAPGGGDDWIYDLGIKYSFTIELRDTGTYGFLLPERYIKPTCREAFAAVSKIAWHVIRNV
How it was run: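 Plasma TAFI activity kit: TAFIa (2.5 μg/mL) preincubated with compound (from 2.5 mM DMSO stock) in 20 mM HEPES, 150 mM NaCl, pH 7.4, 15 min at room temperature; reaction started with developer (1:2 prediluted) and followed at 420 nm for 15 min. IC50 from serial dilutions in duplicate; mean (SEM) of n = 2 within one experiment.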

Glucagon receptor, sequence (P47871 whole entry): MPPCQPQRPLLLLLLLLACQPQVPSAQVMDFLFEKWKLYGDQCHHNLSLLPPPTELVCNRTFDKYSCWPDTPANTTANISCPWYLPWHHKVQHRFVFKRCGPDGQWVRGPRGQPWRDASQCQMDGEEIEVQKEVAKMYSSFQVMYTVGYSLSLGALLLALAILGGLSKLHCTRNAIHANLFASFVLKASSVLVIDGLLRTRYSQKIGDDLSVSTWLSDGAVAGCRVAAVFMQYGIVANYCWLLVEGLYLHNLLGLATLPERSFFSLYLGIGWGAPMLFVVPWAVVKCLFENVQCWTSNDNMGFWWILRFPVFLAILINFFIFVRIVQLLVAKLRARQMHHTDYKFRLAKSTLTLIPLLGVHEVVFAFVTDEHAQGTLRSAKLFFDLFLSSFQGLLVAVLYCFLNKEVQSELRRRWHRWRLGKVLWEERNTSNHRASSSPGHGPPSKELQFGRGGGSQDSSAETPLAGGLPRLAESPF
Glucagon-like peptide 1 receptor, sequence (P43220 whole entry): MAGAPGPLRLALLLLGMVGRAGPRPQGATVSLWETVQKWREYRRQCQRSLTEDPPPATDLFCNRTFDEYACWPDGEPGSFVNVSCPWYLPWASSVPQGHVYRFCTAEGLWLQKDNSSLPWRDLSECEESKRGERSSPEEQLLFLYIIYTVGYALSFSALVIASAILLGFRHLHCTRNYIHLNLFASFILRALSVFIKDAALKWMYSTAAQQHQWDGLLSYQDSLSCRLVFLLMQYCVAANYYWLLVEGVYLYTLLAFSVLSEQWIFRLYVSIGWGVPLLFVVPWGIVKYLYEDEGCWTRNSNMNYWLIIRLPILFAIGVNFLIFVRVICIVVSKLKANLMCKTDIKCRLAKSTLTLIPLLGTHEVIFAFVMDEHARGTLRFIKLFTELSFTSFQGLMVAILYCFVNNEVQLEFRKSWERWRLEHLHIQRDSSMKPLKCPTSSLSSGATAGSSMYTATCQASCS

SMILES | IC50 (Carboxypeptidase B2) | EC50 (Glucagon receptor) | EC50 [1]
CC[C@H](C)[C@H](NC(=O)[C@H](Cc1ccccc1)NC(=O)[C@H](CC(=O)O)NC(=O)[C@H](CCC(N)=O)NC(=O)[C@H](C)NC(=O)[C@H](CCCNC(=N)N)NC(=O)[C@H](CCCNC(=N)N)NC(=O)[C@H](CO)NC(=O)[C@H](CC(=O)O)NC(=O)[C@H](CCSC)NC(=O)[C@H](CCC(N)=O)NC(=O)[C@H](CCCCN)NC(=O)[C@H](CO)NC(=O)[C@H](CC(C)C)NC(=O)[C@H](CC(=O)O)NC(=O)[C@H](CO)NC(=O)[C@@H](NC(=O)[C@H](Cc1ccccc1)NC(=O)[C@@H](NC(=O)CNC(=O)[C@H](CCC(N)=O)NC(=O)[C@H](CO)NC(=O)[C@@H](N)Cc1cnc[nH]1)[C@@H](C)O)[C@@H](C)O)C(=O)N[C@@H](CCC(=O)O)C(=O)N[C@@H](Cc1c[nH]c2ccccc12)C(=O)N[C@@H](CC(C)C)C(=O)N[C@@H](CCCCN)C(=O)N[C@@H](CC(N)=O)C(=O)NCC(=O)NCC(=O)N1CCC[C@H]1C(=O)N[C@@H](CO)C(=O)N[C@@H](CO)C(=O)NCC(=O)N[C@@H](C)C(=O)N1CCC[C@H]1C(=O)N1CCC[C@H]1C(=O)N1CCC[C@H]1C(=O)N[C@@H](CO)C(N)=O | – | 0.0286 nM | 0.0183 nM
CC[C@H](C)[C@H](NC(=O)[C@H](Cc1ccccc1)NC(=O)[C@H](CC(=O)O)NC(=O)[C@H](CCC(N)=O)NC(=O)[C@H](C)NC(=O)[C@H](CCCNC(=N)N)NC(=O)[C@H](CCCNC(=N)N)NC(=O)[C@H](CO)NC(=O)[C@H](CC(=O)O)NC(=O)[C@]1(C)CCC/C=C\CCC[C@](C)(NC(=O)[C@H](CC(=O)O)NC(=O)[C@H](CO)NC(=O)[C@@H](NC(=O)[C@H](Cc2ccccc2)NC(=O)[C@@H](NC(=O)CNC(=O)[C@H](CCC(N)=O)NC(=O)[C@H](CO)NC(=O)[C@@H](N)Cc2cnc[nH]2)[C@@H](C)O)[C@@H](C)O)C(=O)N[C@@H](CO)C(=O)N[C@@H](CCCCN)C(=O)N[C@@H](CCC(N)=O)C(=O)N1)C(=O)N[C@@H](CCC(=O)O)C(=O)N[C@@H](Cc1c[nH]c2ccccc12)C(=O)N[C@@H](CC(C)C)C(=O)N[C@@H](CCCCN)C(=O)N[C@@H](CC(N)=O)C(=O)NCC(=O)NCC(=O)N1CCC[C@H]1C(=O)N[C@@H](CO)C(=O)N[C@@H](CO)C(=O)NCC(=O)N[C@@H](C)C(=O)N1CCC[C@H]1C(=O)N1CCC[C@H]1C(=O)N1CCC[C@H]1C(=O)N[C@@H](CO)C(N)=O | – | 0.0023 nM | 0.0074 nM
CC(C)[C@@H]1NC(=O)[C@H](NC(=O)N[C@@H](CCCCN)C(=O)O)CCCCNC(=O)c2coc1n2 | 42 nM | – | –

Now from value to compound, other results behind:

IC50 (Carboxypeptidase B2) | SMILES | EC50 (Glucagon receptor) | EC50 [1]
52 nM | CC(C)[C@@H]1NC(=O)[C@H](NC(=O)N[C@@H](CCCCN)C(=O)O)Cc2ccc(cc2)NC(=O)c2coc1n2 | – | –
10 nM | CC(C)[C@@H]1NC(=O)[C@H](NC(=O)N[C@@H](CCCCN)C(=O)O)CCCCNC(=O)c2csc1n2 | – | –
